Data: ChEMBL document CHEMBL1671681, “Distribution of serotypes, genotypes, and resistance determinants among macrolide-resistant Streptococcus pneumoniae isolates” (2010)
Values after ≈ are worked out from the molar mass of the structure shown.

Tests used:
Format in all cases: functional
Streptococcus pneumoniae [1] = experiment: Antimicrobial activity against erythromycin-resistant Streptococcus pneumoniae assessed as susceptible isolates by broth microdilution method
Method in brief: (§1)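 Isolates were tested by broth microdilution in commercial microtiter trays. Medium was cation-adjusted Mueller-Hinton broth supplemented with 3 to 5% lysed horse blood. MICs were interpreted by CLSI criteria. For penicillin, the pre-2008 breakpoints were applied (susceptible ≤0.06 mg/liter).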

Streptococcus pneumoniae [2] = experiment: Antimicrobial activity against erythromycin-resistant Streptococcus pneumoniae by broth microdilution method
Method in brief: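 Isolates were tested by broth microdilution in commercial microtiter trays. Medium was cation-adjusted Mueller-Hinton broth supplemented with 3 to 5% lysed horse blood. MICs were interpreted by CLSI criteria.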

Streptococcus pneumoniae [3] = experiment: Antimicrobial activity against erythromycin-resistant Streptococcus pneumoniae assessed as resistant isolates by broth microdilution method; method in brief: as §1
Streptococcus pneumoniae [4] = experiment: Antimicrobial activity against erythromycin-resistant Streptococcus pneumoniae by broth microdilution method in presence of clavulanic acid
Method in brief: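 Broth microdilution in commercial pre-made microtiter trays using cation-adjusted Mueller-Hinton broth with 3 to 5% lysed horse blood. Pneumococcal isolates were tested, and MICs were interpreted by CLSI criteria.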

Streptococcus pneumoniae [5] = experiment: Antimicrobial activity against erythromycin-resistant Streptococcus pneumoniae assessed as susceptible isolates by broth microdilution method in presence of clavulanic acid; method in brief: as §1
Streptococcus pneumoniae [6] = experiment: Antimicrobial activity against erythromycin-resistant Streptococcus pneumoniae assessed as resistant isolates by broth microdilution method in presence of clavulanic acid; method in brief: as §1

Row | SMILES | Activity (Streptococcus pneumoniae [1]) | MIC (Streptococcus pneumoniae [2]) | MIC50 (Streptococcus pneumoniae [2]) | MIC90 (Streptococcus pneumoniae [2]) | Activity (Streptococcus pneumoniae [3]) | MIC (Streptococcus pneumoniae [4]) | MIC50 (Streptococcus pneumoniae [4]) | MIC90 (Streptococcus pneumoniae [4]) | Activity (Streptococcus pneumoniae [5]) | Activity (Streptococcus pneumoniae [6])
1 | CC[C@H]1OC(=O)[C@H](C)[C@@H](O[C@H]2C[C@@](C)(OC)[C@@H](O)[C@H](C)O2)[C@H](C)[C@@H](O[C@@H]2O[C@H](C)C[C@H](N(C)C)[C@H]2O)[C@](C)(O)C[C@@H](C)CN(C)[C@H](C)[C@@H](O)[C@]1(C)O [AZITHROMYCIN] | 0% | > 2 µg/mL | > 2 µg/mL | > 2 µg/mL | 100% | – | – | – | – | –
2 | CC1(C)S[C@@H]2[C@H](NC(=O)[C@H](N)c3ccc(O)cc3)C(=O)N2[C@H]1C(=O)O [AMOXICILLIN] | – | – | – | – | – | < 2 µg/mL | < 2 µg/mL | > 8 µg/mL | 66.7% | 28.4%
3 | CC[C@H]1OC(=O)[C@H](C)[C@@H](O[C@H]2C[C@@](C)(OC)[C@@H](O)[C@H](C)O2)[C@H](C)[C@@H](O[C@@H]2O[C@H](C)C[C@H](N(C)C)[C@H]2O)[C@](C)(O)C[C@@H](C)C(=O)[C@H](C)[C@@H](O)[C@]1(C)O [ERYTHROMYCIN] | 0% | > 2 µg/mL | > 2 µg/mL | > 2 µg/mL | 100% | – | – | – | – | –
4 | O=C(N[C@H](CO)[C@H](O)c1ccc([N+](=O)[O-])cc1)C(Cl)Cl [CHLORAMPHENICOL] | 66.7% | – | 4 µg/mL (≈ 12.4 µM) | 8 µg/mL (≈ 24.8 µM) | 33.3% | – | – | – | – | –
5 | CC(=O)NC[C@H]1CN(c2ccc(N3CCOCC3)c(F)c2)C(=O)O1 [LINEZOLID] | 100% | – | 1 µg/mL (≈ 2.96 µM) | 1 µg/mL (≈ 2.96 µM) | 0% | – | – | – | – | –
6 | CO/N=C(\C(=O)N[C@@H]1C(=O)N2C(C(=O)O)=C(COC(C)=O)CS[C@H]12)c1csc(N)n1 [CEFOTAXIME] | 62.7% | – | 1 µg/mL (≈ 2.2 µM) | 2 µg/mL (≈ 4.39 µM) | 5.9% | – | – | – | – | –
7 | COc1c(N2C[C@@H]3CCCN[C@@H]3C2)c(F)cc2c(=O)c(C(=O)O)cn(C3CC3)c12 [MOXIFLOXACIN] | 100% | – | – | – | 0% | – | – | – | – | –
8 | CC1(C)S[C@@H]2[C@H](NC(=O)Cc3ccccc3)C(=O)N2[C@H]1C(=O)O [PENICILLIN G] | 24.5% | – | 2 µg/mL (≈ 5.98 µM) | 4 µg/mL (≈ 12 µM) | 68.6% | – | – | – | – | –
9 | COc1c(N2CCNC(C)C2)c(F)cc2c(=O)c(C(=O)O)cn(C3CC3)c12 (stereo not drawn) [GATIFLOXACIN] | 100% | < 0.5 µg/mL | < 0.5 µg/mL | < 0.5 µg/mL | 0% | – | – | – | – | –
10 | CCC[C@@H]1C[C@@H](C(=O)N[C@@H]([C@H]2O[C@H](SC)[C@H](O)[C@@H](O)[C@H]2O)[C@H](C)Cl)N(C)C1 [CLINDAMYCIN] | 30.4% | – | > 2 µg/mL | > 2 µg/mL | 67.6% | – | – | – | – | –
11 | CN(C)[C@@H]1C(O)=C(C(N)=O)C(=O)[C@@]2(O)C(O)=C3C(=O)c4c(O)cccc4[C@@](C)(O)[C@H]3C[C@@H]12 [TETRACYCLINE] | 24.5% | – | ≥ 8 µg/mL | ≥ 8 µg/mL | 74.5% | – | – | – | – | –
12 | CN[C@H](CC(C)C)C(=O)N[C@H]1C(=O)N[C@@H](CC(N)=O)C(=O)N[C@H]2C(=O)N[C@H]3C(=O)N[C@H](C(=O)N[C@H](C(=O)O)c4cc(O)cc(O)c4-c4cc3ccc4O)[C@H](O)c3ccc(c(Cl)c3)Oc3cc2cc(c3O[C@@H]2O[C@H](CO)[C@@H](O)[C@H](O)[C@H]2O[C@H]2C[C@](C)(N)[C@H](O)[C@H](C)O2)Oc2ccc(cc2Cl)[C@H]1O [VANCOMYCIN] | 100% | – | < 0.5 µg/mL | < 0.5 µg/mL | 0% | – | – | – | – | –
13 | C[C@H]1COc2c(N3CCN(C)CC3)c(F)cc3c(=O)c(C(=O)O)cn1c23.C[C@H]1COc2c(N3CCN(C)CC3)c(F)cc3c(=O)c(C(=O)O)cn1c23.O [LEVOFLOXACIN] | 100% | – | 1 µg/mL | 1 µg/mL | 0% | – | – | – | – | –
14 | C[C@@H](O)[C@H]1C(=O)N2C(C(=O)O)=C(S[C@@H]3CN[C@H](C(=O)N(C)C)C3)[C@H](C)[C@H]12 [MEROPENEM] | 33.3% | – | 0.5 µg/mL (≈ 1.3 µM) | 1 µg/mL (≈ 2.61 µM) | 34.3% | – | – | – | – | –
